Here are results for five molecules from ChEMBL document CHEMBL2203250, “Synthesis and evaluation of 3-¹²³I-iodo-5-[2-(S)-3-pyrrolinylmethoxy]-pyridine (niodene) as a potential nicotinic α4β2 receptor imaging agent” (Bioorg Med Chem Lett, 2012).

pKi: −log10 of the molar value. Active and inactive are the calls of the source. No cut-off for these calls is given here. A value given as a limit tells only on which side of the number the result lay.

Data set [1] deals with T1, Neuronal acetylcholine receptor; alpha4/beta2 (Rattus norvegicus) (UniProt P09483+P12390). The data set can be described thus: Displacement of [18F]nifene from alpha4beta nAChR in Sprague-Dawley rat subiculum at 10 nM after 60 mins by autoradiographic analysis. The data set is classed as protein-complex assay. The method, boiled down:
(§1)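 Rat brain slices were preincubated 10 min in Tris HCl buffer with salts, pH 7.4. […] Slices got two 1-min ice-cold Tris HCl washes and a cold water rinse, then overnight phosphor-screen exposure. Regional binding was read as DLU/mm² and expressed relative to cerebellum.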
In general terms: Loss of bound radioactivity is the signal in a displacement assay; it reports binding, not function.

In data set [2] the target is T1, Neuronal acetylcholine receptor; alpha4/beta2 (Rattus norvegicus). Nature of the data set: Displacement of [18F]nifene from alpha4beta nAChR in Sprague-Dawley rat striatum at 10 nM after 60 mins by autoradiographic analysis. Type of data set: protein-complex assay. In a few lines: as §1
For data set [3] the target is unchanged. Nature of the data set: Displacement of [18F]nifene from alpha4beta nAChR in Sprague-Dawley rat frontal cortex at 10 nM after 60 mins by autoradiographic analysis. The data set is classed as tissue-based. In a few lines:
as §1

Data set [4] shares this target. Nature of the data set: Displacement of [18F]nifene from alpha4beta nAChR in Sprague-Dawley rat thalamus at 10 nM after 60 mins by autoradiographic analysis. The data set is classed as protein-complex assay. In a few lines:
as §1

Data set [5] has the same target. The data set can be described thus: Ratio of nifene Ki to compound Ki for rat alpha4beta2 nAChR. Type of data set: protein-complex assay.
Data set [6] shares this target. Nature of the data set: Binding affinity to alpha4beta2 nAChR in Sprague-Dawley rat cerebellum at 0.1 Ci/umol after 60 mins by autoradiographic analysis. The data set is classed as protein-complex assay. To be noted: tested as the 123I-labelled form. In a few lines:
(§2)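 Frozen rat brain sections were thawed for about 15 min at ambient temperature. They were preincubated 10 min in 120 mM Tris HCl with 5 mM NaCl, 5 mM KCl, 2.5 mM CaCl2 and 1 mM MgCl2, pH 7.4, then incubated with 5 nM 123I-niodene at 37 °C for 60 min. […] Sections were washed in ice-cold buffer and exposed to phosphor screens for at least 16 h. Regional binding was read as DLU/mm²; n ≥5 sections, mean and SD.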

Data set [7] shares this target. Nature of the data set: Binding affinity to alpha4beta2 nAChR in Sprague-Dawley rat cortex at 0.1 Ci/umol after 60 mins by autoradiographic analysis. The settings on record: tested as the 123I-labelled form. The method, boiled down:
as §2

For data set [8] the target is unchanged. Nature of the data set: Binding affinity to alpha4beta2 nAChR in Sprague-Dawley rat thalamus at 0.1 Ci/umol after 60 mins by autoradiographic analysis. The data set is classed as protein-complex assay. The settings on record: tested as the 123I-labelled form. The method, boiled down:
as §2

The target is the same in data set [9]. The data set can be described thus: Displacement of [18F]nifene from alpha4beta nAChR in Sprague-Dawley rat thalamus at 1 uM after 60 mins by autoradiographic analysis. The data set is classed as protein-complex assay. In a few lines:
as §1

The test system of data set [10] is Nucleic Acid. The data set can be described thus: Ratio of drug uptake in cortex to cerebellum in Sprague-Dawley rat brain at 0.1 Ci/umol after 60 mins by autoradiographic analysis. The data set is classed as ADME, tissue-based. The settings on record: in vivo, 1 h.
Data set [11] deals with Nucleic Acid. The data set can be described thus: Ratio of drug uptake in thalamus to cerebellum in Sprague-Dawley rat brain at 0.1 Ci/umol after 60 mins by autoradiographic analysis. Type of data set: ADME, tissue-based. The settings on record: in vivo, 1 h.
Data set [12] concerns Nucleic Acid. The data set can be described thus: Ratio of drug uptake in thalamus to cerebellum in Sprague-Dawley rat brain at 2 uCi/umol after 60 mins by autoradiographic analysis. The data set is classed as ADME, tissue-based. The settings on record: in vivo, 1 h.
The target in data set [13] is Neuronal acetylcholine receptor; alpha4/beta2 (Rattus norvegicus, UniProt P09483+P12390). The data set can be described thus: Displacement of [3H]cytisine from alpha4beta2 nAChR in rat brain homogenate. Type of data set: tissue-based. The method, boiled down:
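Male Sprague–Dawley rat cerebrum was homogenized, washed twice by centrifugation at 40,000g and resuspended. It was incubated with 1 nM 3H-cytisine and competitor (10^-10 to 10^-3 M) in 50 mM Tris, pH 7.0, with 120 mM NaCl, 5 mM KCl, 1 mM MgCl2 and 2.5 mM CaCl2, at 2 °C for 75 min. […] The assay was filtered, and filters were washed in cold buffer and scintillation-counted.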

As a reminder, the pKi is −log10 of the Ki, conventionally taken in molar units. Read a low pKi as a high Ki.

Chain of Neuronal acetylcholine receptor; alpha4/beta2 (P09483 whole entry): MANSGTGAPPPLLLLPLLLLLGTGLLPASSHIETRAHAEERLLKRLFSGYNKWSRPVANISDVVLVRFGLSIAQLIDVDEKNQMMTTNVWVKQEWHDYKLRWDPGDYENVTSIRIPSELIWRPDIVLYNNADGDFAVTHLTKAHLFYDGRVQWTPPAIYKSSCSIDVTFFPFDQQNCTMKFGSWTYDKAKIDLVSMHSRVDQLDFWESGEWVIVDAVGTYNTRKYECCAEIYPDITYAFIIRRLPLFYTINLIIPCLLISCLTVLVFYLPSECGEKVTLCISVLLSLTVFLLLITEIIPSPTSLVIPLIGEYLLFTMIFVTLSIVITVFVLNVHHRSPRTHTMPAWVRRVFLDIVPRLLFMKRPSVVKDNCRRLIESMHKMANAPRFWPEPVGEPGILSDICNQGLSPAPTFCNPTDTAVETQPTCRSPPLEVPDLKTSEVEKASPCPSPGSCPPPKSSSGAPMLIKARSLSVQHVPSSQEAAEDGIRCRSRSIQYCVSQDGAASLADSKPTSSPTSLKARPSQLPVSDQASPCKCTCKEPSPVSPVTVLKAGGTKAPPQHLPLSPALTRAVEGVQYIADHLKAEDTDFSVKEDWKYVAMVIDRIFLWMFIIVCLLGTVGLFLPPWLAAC
Chain of Neuronal acetylcholine receptor; alpha4/beta2 (P12390 whole entry): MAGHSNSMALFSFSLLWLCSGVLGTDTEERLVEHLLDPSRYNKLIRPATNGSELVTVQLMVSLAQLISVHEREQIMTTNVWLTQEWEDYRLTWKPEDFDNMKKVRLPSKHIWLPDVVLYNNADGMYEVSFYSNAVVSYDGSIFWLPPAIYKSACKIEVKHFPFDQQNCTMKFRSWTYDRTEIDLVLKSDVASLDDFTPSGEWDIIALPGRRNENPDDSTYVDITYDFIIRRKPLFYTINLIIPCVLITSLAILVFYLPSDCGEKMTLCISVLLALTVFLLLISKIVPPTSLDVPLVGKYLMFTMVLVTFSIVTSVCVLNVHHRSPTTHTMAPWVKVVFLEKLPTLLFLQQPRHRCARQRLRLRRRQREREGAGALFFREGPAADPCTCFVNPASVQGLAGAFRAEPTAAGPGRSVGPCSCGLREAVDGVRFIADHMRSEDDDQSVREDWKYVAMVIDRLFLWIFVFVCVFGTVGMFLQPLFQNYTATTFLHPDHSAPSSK

As for `CN1CCC[C@H]1c1cccnc1`, the result in data set [1], in [2] and in [3] was Active. The molecule also had an Activity in data set [4] of 24%.

Consider `Ic1cncc(OC[C@@H]2C=CCN2)c1`, for which the Ratio Ki in data set [5] was 2. The outcome in data set [6] was inactive. Further, the result in [7], in data set [8], in data set [1], in data set [2] and in data set [3] was Active. Also, the Activity in data set [9] was > 80%; in data set [4] it was > 65%.

On to `[123I]c1cncc(OC[C@@H]2C=CCN2)c1`, for which the Ratio is 1.6 in the data set on Nucleic Acid [10] and 4 in the data set on Nucleic Acid [11].

For `[18F]c1ncccc1OC[C@@H]1C=CCN1`, in the data set on Nucleic Acid [12], the Ratio was found to be 7.3.

In turn, `Fc1ncccc1OC[C@@H]1C=CCN1` gave a pKi in data set [13] of 9.30.
